Activity calls are given as the source filed them. The calls are words filed in the database; no cut-off is given here.
What was measured:
BV-2 [1] = assay: Anti-neuroinflammatory activity in mouse BV2 cells assessed as inhibition of LPS-induced TNF-alpha production by measuring TNF-alpha level at 1 uM preincubated for 1 hr followed by LPS stimulation and measured after 24 hrs by ELISA (reference value: 100 +/- 0%); type: functional; set-up: scale not given: the % may be the effect or the level left; details: time 25 hrs
In short: (§1)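 BV2 murine microglia in DMEM:F-12 (1:1) with 10% heat-inactivated FBS and penicillin/streptomycin, 5% CO2, seeded at 5 x 10^5 cells/mL in 12-well plates and attached overnight. Compound in DMSO (0.1% v/v final) added 1 h before LPS (E. coli O55:B5, 100 ng/mL) for 24 h. Medium centrifuged, then assayed by ELISA. Values are % of LPS, mean ± SEM, three experiments.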

BV-2 [2] = assay: Anti-neuroinflammatory activity in mouse BV2 cells assessed as inhibition of LPS-induced TNF-alpha production by measuring TNF-alpha level at 50 uM preincubated for 1 hr followed by LPS stimulation and measured after 24 hrs by ELISA (reference value: 100 +/- 0%); type: functional; details: time 25 hrs; in short: as §1
BV-2 [3] = assay: Anti-neuroinflammatory activity in mouse BV2 cells assessed as inhibition of LPS-induced TNF-alpha production preincubated for 1 hr followed by LPS treatment and measured after 24 hrs by ELISA; type: functional, cell-based; details: dose 12-50 µM, time 25.0 hrs; in short: as §1
Microglia [4] = assay: Anti-neuroinflammatory activity in primary mouse microglia cells assessed as reduction in LPS-induced IL-23p19 mRNA expression at 100 uM preincubated for 1 hr followed by LPS treatment for 4 hrs by qPCR analysis; type: functional, cell-based; details: time 5.0 hrs
In short: (§2)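 Primary microglia come from cortical cells of 1-2-day neonatal mice, grown in DMEM/F12 with 10% FBS and 2 mM glutamine, plus 5 ng/ml GM-CSF from day 3. Cells shaken off at day 13-14, plated at 5 x 10^5 cells/mL and attached overnight. Compound given 1 h before LPS 100 ng/mL for 2 or 4 h, then RNA extracted and qPCR run. Mean ± SEM, three experiments.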

Microglia [5] = assay: Anti-neuroinflammatory activity in primary mouse microglia cells assessed as reduction in LPS-induced IL-1beta mRNA expression at 100 uM preincubated for 1 hr followed by LPS treatment for 4 hrs by qPCR analysis; type: functional, cell-based; details: time 5.0 hrs; in short: as §2
Microglia [6] = assay: Anti-neuroinflammatory activity in primary mouse microglia cells assessed as reduction in LPS-induced GM-CSF mRNA expression at 100 uM preincubated for 1 hr followed by LPS treatment for 4 hrs by qPCR analysis; type: functional, cell-based; details: time 5.0 hrs; in short: as §2
Microglia [7] = assay: Anti-neuroinflammatory activity in primary mouse microglia cells assessed as reduction in LPS-induced IL-12p40 mRNA expression at 100 uM preincubated for 1 hr followed by LPS treatment for 2 hrs by qPCR analysis; type: functional, cell-based; details: time 3.0 hrs; in short: as §2
Microglia [8] = assay: Anti-neuroinflammatory activity in primary mouse microglia cells assessed as reduction in LPS-induced TNF mRNA expression at 100 uM preincubated for 1 hr followed by LPS treatment for 2 hrs by qPCR analysis; type: functional, cell-based; details: time 3.0 hrs; in short: as §2
BV-2 [9] = assay: Anti-neuroinflammatory activity in mouse BV2 cells assessed as inhibition of LPS-induced IL-6 production preincubated for 1 hr followed by LPS treatment and measured after 24 hrs by ELISA; type: functional, cell-based; details: dose 25-50 µM, time 25.0 hrs; in short: as §1
Microglia [10] = assay: Anti-neuroinflammatory activity in primary mouse microglia cells assessed as reduction in LPS-induced IL-12p35 mRNA expression at 100 uM preincubated for 1 hr followed by LPS treatment for 2 hrs by qPCR analysis; type: functional, cell-based; details: time 3.0 hrs; in short: as §2
Microglia [11] = assay: Anti-neuroinflammatory activity in primary mouse microglia cells assessed as reduction in LPS-induced IL-12p35 mRNA expression at 100 uM preincubated for 1 hr followed by LPS treatment for 4 hrs by qPCR analysis; type: functional, cell-based; details: time 5.0 hrs; in short: as §2
Microglia [12] = assay: Anti-neuroinflammatory activity in primary mouse microglia cells assessed as reduction in LPS-induced IL-12p40 mRNA expression at 100 uM preincubated for 1 hr followed by LPS treatment for 4 hrs by qPCR analysis; type: functional, cell-based; details: time 5.0 hrs; in short: as §2
Microglia [13] = assay: Anti-neuroinflammatory activity in primary mouse microglia cells assessed as reduction in LPS-induced IL6 mRNA expression at 100 uM preincubated for 1 hr followed by LPS treatment for 2 hrs by qPCR analysis; type: functional, cell-based; details: time 3.0 hrs; in short: as §2
Microglia [14] = assay: Anti-neuroinflammatory activity in primary mouse microglia cells assessed as reduction in LPS-induced TNF mRNA expression at 100 uM preincubated for 1 hr followed by LPS treatment for 4 hrs by qPCR analysis; type: functional, cell-based; details: time 5.0 hrs; in short: as §2
Microglia [15] = assay: Anti-neuroinflammatory activity in primary mouse microglia cells assessed as reduction in LPS-induced IL-1beta mRNA expression at 100 uM preincubated for 1 hr followed by LPS treatment for 2 hrs by qPCR analysis; type: functional, cell-based; details: time 3.0 hrs; in short: as §2
Microglia [16] = assay: Anti-neuroinflammatory activity in primary mouse microglia cells assessed as reduction in LPS-induced GM-CSF mRNA expression at 100 uM preincubated for 1 hr followed by LPS treatment for 2 hrs by qPCR analysis; type: functional, cell-based; details: time 3.0 hrs; in short: as §2
BV-2 [17] = assay: Anti-neuroinflammatory activity in mouse BV2 cells assessed as inhibition of LPS-induced nitrite production preincubated for 1 hr followed by LPS treatment and measured after 24 hrs by Griess assay; type: functional, cell-based; details: dose 6-50 µM, time 25.0 hrs
In short: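 BV2 cells seeded at 5 x 10^5 cells/mL in 12-well plates and attached overnight. Compound (0.1% v/v DMSO final) given 1 h before LPS 100 ng/mL for 24 h. Medium centrifuged to remove floating cells, then nitrite read by Griess kit. Mean ± SEM from three experiments.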

Microglia [18] = assay: Anti-neuroinflammatory activity in primary mouse microglia cells assessed as reduction in LPS-induced IL-23p19 mRNA expression at 100 uM preincubated for 1 hr followed by LPS treatment for 2 hrs by qPCR analysis; type: functional, cell-based; details: time 3.0 hrs; in short: as §2
Microglia [19] = assay: Anti-neuroinflammatory activity in primary mouse microglia cells assessed as reduction in LPS-induced IL6 mRNA expression at 100 uM preincubated for 1 hr followed by LPS treatment for 4 hrs by qPCR analysis; type: functional, cell-based; details: time 5.0 hrs; in short: as §2

Structure (SMILES) | TNF-alpha level (% of LPS control) (BV-2 [2]) [%] | also measured
COc1ccc2cc3[n+](cc2c1OC)CCc1cc2c(cc1-3)OCO2.[Cl-] [BERBERINE CHLORIDE] |  | Activity (BV-2 [1]): 25%
COc1ccc2c(c1)CCN(Cc1c(OC)cccc1OC)C2 | 64 | 
COc1ccc(CN2CCc3cc4c(cc3C2)OCO4)cc1 | 88 | 
COc1ccc(CN2CCc3cc4c(cc3C2)OCO4)c(OC)c1 | 103 | 
Cc1cccc(C)c1CN1CCc2cc3c(cc2C1)OCO3 | 101 | 
COc1cccc(CN2CCc3ccccc3C2)c1OC | 95 | 
COc1cccc(CN2CCc3cc4c(cc3C2)OCO4)c1OC | 61 | 
COc1ccc(CC2c3cc4c(cc3CC[N+]2(C)C)OCO4)cc1OC.[I-] (centres undefined) | 97 | 
COc1cccc(OC)c1CN1CCc2cc3c(cc2C1)OCO3 | 39 | Activity (BV-2 [3]): Dose-dependent effect; Activity (Microglia [4]): Active; Activity (Microglia [5]): Active; Activity (Microglia [6]): Active; Activity (Microglia [7]): inactive; Activity (Microglia [8]): inactive; Activity (BV-2 [9]): Dose-dependent effect; Activity (Microglia [10]): Active; Activity (Microglia [11]): Active; Activity (Microglia [12]): inactive; Activity (Microglia [13]): Active; Activity (Microglia [14]): inactive; Activity (Microglia [15]): Active; Activity (Microglia [16]): Active; Activity (BV-2 [17]): Dose-dependent effect; Activity (Microglia [18]): Active; Activity (Microglia [19]): Active
COc1ccc2c(c1)CN(Cc1c(OC)cccc1OC)CC2 | 82 | 
c1ccc(CN2CCc3cc4c(cc3C2)OCO4)cc1 | 90 | 
COc1cccc(OC)c1C(=O)N1CCc2cc3c(cc2C1)OCO3 | 73 | 
COc1ccc2c(c1OC)C[N+]1(Cc3ccccc3)CCc3cc4c(cc3C1C2)OCO4.[Br-] (centres undefined) | 22 | 
COc1cc(CN2CCc3cc4c(cc3C2)OCO4)cc(OC)c1 | 89 | 
FC(F)(F)c1ccc(CN2CCc3cc4c(cc3C2)OCO4)cc1 | 102 | 
COc1cccc(CN2CCc3cc4c(cc3C2)OCO4)c1 | 78 | 
COc1ccc2c(c1OC)CN1CCc3cc4c(cc3C1C2)OCO4 (centres undefined) [TETRAHYDROBERBERINE] | 45 | 
COc1cccc(OC)c1CN1CCc2ccccc2C1 | 78 | 
Clc1cccc(Cl)c1CN1CCc2cc3c(cc2C1)OCO3 | 107 | 
COc1ccc(CC2NCCc3cc4c(cc32)OCO4)cc1OC (centres undefined) | 77 | 
COc1ccc(CC2c3cc4c(cc3CCN2C)OCO4)cc1OC (centres undefined) | 77 | 
COc1ccccc1CN1CCc2cc3c(cc2C1)OCO3 | 78 | 
